The results in this text go back to ChEMBL document CHEMBL1148314, “4-(omega-(alkyloxy)alkyl)-1H-imidazole derivatives as histamine H(3) receptor antagonists/agonists” (J Med Chem, 2004).

Assay [1] has as its target T1, Histamine H3 receptor (Rattus norvegicus, UniProt Q9QYN8). The assay can be described thus: In vitro […] against rat histamine H3 receptor. The gist of the method: (§1)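 Rat cerebral cortex synaptosomes preloaded 30 min at 37 °C with L-[3H]histidine 0.4 μM in modified Krebs–Ringer, washed, then depolarized 2 min with 2 or 30 mM K+. Drugs and 1 μM histamine added 5 min before the stimulus. [3H]histamine measured by scintillation after purification; Ki by Cheng–Prusoff, mean ± SEM of at least three experiments.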

For assay [2], the system named is Mus musculus. Briefly: Potency after oral administration in vivo in mice. The class given is functional.
The target in assay [3] is T1, Histamine H3 receptor. The assay can be described thus: Functional Histamine H3 receptor antagonistic activity in vitro assay on synaptosomes of rat cerebral cortex. Type of assay: subcellular, Brain. The gist of the method: as §1
Assay [4] concerns the target Histamine H2 receptor (Cavia porcellus, UniProt P47747). Briefly: Functional H2 receptor antagonistic activity in vitro assay on the isolated spontaneously beating guinea-pig right atrium. The class given is tissue-based, Cardiac atrium. The note with it: read-out: pA2 (converted). A digest of the protocol: (§2)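 Isolated guinea-pig tissues, spontaneously beating right atrium for H2 and ileum for H1, tested by standard methods. At least triplicate; values are means.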

Assay [5] addresses Histamine H1 receptor (Cavia porcellus, UniProt P31389). Briefly: Functional Histamine H1 receptor antagonistic activity in vitro assay on guinea pig ileum. The note with it: read-out: pA2 (converted). Type of assay: tissue-based. A digest of the protocol:
as §2

Assay [6] addresses T2, Histamine H3 receptor (Homo sapiens, UniProt Q9Y5N1). Briefly: (§3) Effect on specific [35S]GTP-gamma-S, Binding to HEK293 cell membranes expressing the human Histamine H3 receptor. The class given is functional. A digest of the protocol:
(§4)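 HEK293 cells stably transfected with human H3 receptor (selected with 2 mg/mL G418, maintained in 1 mg/mL). Membranes prepared in Tris/HCl 50 mM pH 7.5; 10–20 μg protein incubated 60 min at 20 °C with 0.1 nM [35S]GTPγS ± drug in Tris 50 mM, NaCl 100 mM, MgCl2 10 mM, GDP 10 μM.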
Background: GTPγS resists hydrolysis and so accumulates on activated G proteins.

Assay [7] concerns the target T2, Histamine H3 receptor. The assay is described as §3. The class given is functional. The gist of the method: as §4
This is another data set of the same source.

Assay [8] has as its target Histamine H3 receptor (Cavia porcellus, UniProt Q9JI35). Briefly: Functional Histamine H3 receptor antagonistic activity in vitro assay on guinea pig ileum. The note with it: read-out: pA2 (converted). Type of assay: tissue-based. A digest of the protocol: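 Guinea-pig ileal longitudinal muscle–myenteric plexus strips at about 7.5 mN in Krebs–Henseleit, 37 °C, 95% O2/5% CO2, mepyramine 1 μM present. Field stimulated at 15 V, 0.5 ms, 0.1 Hz. Cumulative (R)-α-methylhistamine curves (1–1000 nM) recorded before and after antagonist; rightward shift corrected by the shift in daily controls.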

T1 sequence (Q9QYN8 whole entry): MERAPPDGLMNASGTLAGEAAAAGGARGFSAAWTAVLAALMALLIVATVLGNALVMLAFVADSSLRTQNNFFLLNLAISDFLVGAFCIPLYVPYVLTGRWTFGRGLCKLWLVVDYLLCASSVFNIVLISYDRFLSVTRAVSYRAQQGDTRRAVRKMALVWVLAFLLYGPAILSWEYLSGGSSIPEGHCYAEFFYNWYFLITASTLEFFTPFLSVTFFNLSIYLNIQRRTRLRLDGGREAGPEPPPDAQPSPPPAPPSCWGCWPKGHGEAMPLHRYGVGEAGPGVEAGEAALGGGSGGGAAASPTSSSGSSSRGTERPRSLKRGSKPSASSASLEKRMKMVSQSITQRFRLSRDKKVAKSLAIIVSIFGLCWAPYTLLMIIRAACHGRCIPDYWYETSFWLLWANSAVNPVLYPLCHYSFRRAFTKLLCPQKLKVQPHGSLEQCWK
T2 sequence (Q9Y5N1 whole entry): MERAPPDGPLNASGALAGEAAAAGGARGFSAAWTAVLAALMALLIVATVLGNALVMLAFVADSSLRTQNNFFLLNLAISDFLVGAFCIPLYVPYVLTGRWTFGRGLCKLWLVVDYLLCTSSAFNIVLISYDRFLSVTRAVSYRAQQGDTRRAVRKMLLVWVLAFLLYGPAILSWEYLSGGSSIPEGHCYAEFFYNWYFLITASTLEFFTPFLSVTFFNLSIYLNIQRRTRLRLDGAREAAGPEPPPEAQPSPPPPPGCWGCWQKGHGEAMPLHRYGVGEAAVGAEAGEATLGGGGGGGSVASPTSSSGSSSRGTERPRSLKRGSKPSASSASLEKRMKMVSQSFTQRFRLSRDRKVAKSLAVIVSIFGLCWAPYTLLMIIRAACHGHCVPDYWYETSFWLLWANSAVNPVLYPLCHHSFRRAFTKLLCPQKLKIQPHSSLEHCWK
Histamine H3 receptor (Cavia porcellus, UniProt Q9JI35), sequence (Q9JI35 whole entry): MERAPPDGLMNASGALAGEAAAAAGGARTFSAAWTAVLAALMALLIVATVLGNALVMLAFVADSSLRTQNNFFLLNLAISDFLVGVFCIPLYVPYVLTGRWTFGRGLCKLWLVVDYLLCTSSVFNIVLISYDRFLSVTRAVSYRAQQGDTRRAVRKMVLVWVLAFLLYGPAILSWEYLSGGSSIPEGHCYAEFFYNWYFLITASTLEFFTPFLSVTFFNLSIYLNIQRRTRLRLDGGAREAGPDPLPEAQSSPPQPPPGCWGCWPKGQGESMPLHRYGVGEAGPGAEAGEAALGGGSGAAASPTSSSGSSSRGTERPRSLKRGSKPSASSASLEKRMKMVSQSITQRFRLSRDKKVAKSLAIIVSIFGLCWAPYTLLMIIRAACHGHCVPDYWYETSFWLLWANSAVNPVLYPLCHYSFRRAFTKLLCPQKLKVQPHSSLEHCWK
Histamine H2 receptor, sequence (P47747 whole entry): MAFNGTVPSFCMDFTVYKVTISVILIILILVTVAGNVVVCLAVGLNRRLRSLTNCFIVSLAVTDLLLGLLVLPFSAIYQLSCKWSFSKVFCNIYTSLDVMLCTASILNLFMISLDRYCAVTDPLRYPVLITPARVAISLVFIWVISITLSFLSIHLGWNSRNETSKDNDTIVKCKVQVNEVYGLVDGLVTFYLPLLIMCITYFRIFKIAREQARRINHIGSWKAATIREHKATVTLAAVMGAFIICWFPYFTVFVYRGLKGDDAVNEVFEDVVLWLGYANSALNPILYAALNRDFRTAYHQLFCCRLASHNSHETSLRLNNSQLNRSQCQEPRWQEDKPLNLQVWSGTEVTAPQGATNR
Histamine H1 receptor, sequence (P31389 whole entry): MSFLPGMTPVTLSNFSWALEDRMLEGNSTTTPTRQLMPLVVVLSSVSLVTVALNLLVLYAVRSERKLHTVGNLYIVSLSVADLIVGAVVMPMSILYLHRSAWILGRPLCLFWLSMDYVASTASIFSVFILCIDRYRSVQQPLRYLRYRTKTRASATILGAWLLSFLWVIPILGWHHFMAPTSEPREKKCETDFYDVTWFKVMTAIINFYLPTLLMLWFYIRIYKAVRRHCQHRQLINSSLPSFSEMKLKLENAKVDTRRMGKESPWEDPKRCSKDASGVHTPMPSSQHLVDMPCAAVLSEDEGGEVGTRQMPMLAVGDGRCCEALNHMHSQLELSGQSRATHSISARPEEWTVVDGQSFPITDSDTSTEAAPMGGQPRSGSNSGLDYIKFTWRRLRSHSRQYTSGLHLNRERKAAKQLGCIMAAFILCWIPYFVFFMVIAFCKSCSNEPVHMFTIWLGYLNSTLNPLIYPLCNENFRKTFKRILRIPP

For orientation: Ki means a dissociation constant, usually derived from enzyme kinetics or from competition with a known ligand. Low readings indicate tighter binding, high ones weaker binding. By ED50 is commonly meant the dose at which the effect has come halfway, by size or by number of responders. Read a high ED50 as weaker potency. `O=C(COCCCc1c[nH]cn1)c1ccccc1.O=C(O)/C=C\C(=O)O` returned a Ki in assay [1] of over 500 nM. Also, the ED50 in assay [2] was over 10 mg/kg.

Consider `CCCOCCCc1c[nH]cn1.O=C(O)C(=O)O`, for which the results for the Ki in assay [3] and in assay [1] were 251 nM and 230 nM, respectively. The Kb in assay [4] and in assay [5] was over 31600 nM throughout. Also, the ED50 in assay [2] was determined as 1.8 mg/kg.

In assay [1], `O=C(O)/C=C\C(=O)O.c1nc(COCCC2CCCCC2)c[nH]1` displayed a Ki of over 500 nM. The compound also had an ED50 in assay [2] of over 10 mg/kg.

Take `COCCCc1c[nH]cn1.O=C(O)C(=O)O`: the results for the Ki in assay [3] and in assay [1] were 316 nM and 290 nM, respectively. In addition, the Kb in assay [4] was over 31600 nM; in assay [5], over 100000 nM. In assay [2], this compound gave an ED50 of about 10 mg/kg.

On to `c1nc(CCCOCCC2CCCCC2)c[nH]1`, for which the values for the Ki in assay [3] and in assay [1] were 10 nM and 11 nM, respectively.

Usually EC50 stands for the midpoint of the concentration-response curve. Compound `CCCCOCCCc1c[nH]cn1.O=C(O)/C=C\C(=O)O` came in with an EC50 in assay [6] of 311 nM. Moreover, affinity in assay [1] was put at a Ki of 56 nM. Also, the ED50 in assay [2] was over 10 mg/kg. The Intrinsic activity in assay [7] amounted to 0.39.

Turning to `C#CCCCOCCCc1c[nH]cn1`, the Ki was 39.8 nM in assay [3] and 38 nM in assay [1]. For the same compound, the Kb in assay [8] was 316 nM.

In assay [6], `CCCCCCOCCCc1c[nH]cn1.O=C(O)/C=C\C(=O)O` had an EC50 of 40 nM. Moreover, the Ki is 12.6 nM in assay [3] and 14 nM in assay [1]. In addition, the Kb in assay [4] was 10000 nM; in assay [8], 39.8 nM; in assay [5], 7940 nM. Besides, the ED50 in assay [2] was over 30 mg/kg. In assay [7], the Intrinsic activity amounted to 0.49.

Regarding `CC(C)(C)OCCCc1c[nH]cn1.O=C(O)/C=C\C(=O)O`, the Ki was 126 nM in assay [3] and 120 nM in assay [1]. The Kb in assay [4] is over 31600 nM; in assay [5] it was over 100000 nM. Further, the ED50 in assay [2] was found to be 1.3 mg/kg.

As for `CC(C)(C)OCCc1c[nH]cn1.O=C(O)C(=O)O`, in assay [1], the Ki is over 500 nM. The compound also showed an ED50 in assay [2] of over 10 mg/kg.

As for `CCOCCCc1c[nH]cn1.O=C(O)C(=O)O`, the Kb in assay [4] is over 31600 nM; in assay [5], over 100000 nM. Besides, the ED50 in assay [2] is 0.26 mg/kg.

`CCCCCOCCCc1c[nH]cn1.O=C(O)/C=C\C(=O)O`: in assay [6], a half-maximal response (EC50) required 97 nM. For the same compound, the Ki was 31.6 nM in assay [3] and 33 nM in assay [1]. Also, the results for the Kb in assay [4], in assay [8] and in assay [5] were over 31600 nM, 63.1 nM and 20000 nM, respectively. This compound also displayed an ED50 in assay [2] of over 30 mg/kg. In assay [7], this compound had an Intrinsic activity of 0.47.

In assay [2], `S=C(NC1CCCCC1)N1CCC(c2cnc[nH]2)CC1` [THIOPERAMIDE] showed an ED50 of 1 mg/kg.

For `CCCCCCCCOCCCc1c[nH]cn1.O=C(O)/C=C\C(=O)O`, the Kb in assay [4] was 2510 nM; in assay [8] it was 100 nM; in assay [5] it was 15800 nM. Moreover, the ED50 in assay [2] is over 10 mg/kg.

As to `O=C(O)/C=C\C(=O)O.c1nc(CCCOCCCC2CCCCC2)c[nH]1`, the Ki in assay [3] was 20 nM. Besides, the Kb is 50100 nM in assay [4] and 7940 nM in assay [5]. Further, in assay [2], the 50% effect level (ED50) was put at a dose of 1 mg/kg.

On to `CCCCCCCOCCCc1c[nH]cn1`, for which, in assay [3], the affinity, expressed as Ki, was 15.8 nM. The Kb in assay [4] is 2000 nM; in assay [8], 15.8 nM; in assay [5], over 100000 nM.

`C=CCCCOCCCc1c[nH]cn1.O=C(O)C(=O)O` had a Ki in assay [1] of 27 nM. Besides, the ED50 in assay [2] is at least 10 mg/kg.

Take `N#CCCOCCCc1c[nH]cn1.O=C(O)C(=O)O`: in assay [1], the affinity corresponds to a Ki of 674 nM. In assay [2], this compound gave an ED50 of 3.2 mg/kg.

For the compound `c1nc(COCC2CCCCC2)c[nH]1`, the results for the Ki in assay [3] and in assay [1] were over 1000 nM and over 500 nM, respectively.

Take `c1nc(CCCOCC2CC2)c[nH]1`: the Ki in assay [1] worked out at 167 nM.

Consider `O=C(O)/C=C\C(=O)O.c1nc(CCCOCCCC2CCCC2)c[nH]1`, for which the Ki in assay [3] was 6.31 nM; in assay [1], 7 nM. The Kb was 5010 nM in assay [4], 15.8 nM in assay [8] and 20000 nM in assay [5]. The ED50 in assay [2] was 0.28 mg/kg.

In assay [1], `c1nc(COCCCC2CCCCC2)c[nH]1` gave a Ki of at least 500 nM.

The compound `O=C(c1ccc(OCCCc2c[nH]cn2)cc1)C1CC1` [CIPROXIFAN] registered an ED50 in assay [2] of 0.14 mg/kg.

In assay [6], `C=CCOCCCc1c[nH]cn1.O=C(O)C(=O)O` yielded an EC50 of 336 nM. In addition, the Ki in assay [3] and in assay [1] was 200 nM throughout. Also, the Kb in assay [4] was over 31600 nM; in assay [5], over 316000 nM. This compound returned an ED50 in assay [2] of 0.33 mg/kg. The compound further showed an Intrinsic activity in assay [7] of 0.63.

In assay [1], `CC(=O)CCOCCCc1c[nH]cn1` registered a Ki of 143 nM.

As for `O=C(CCCOCCCc1c[nH]cn1)c1ccc(F)cc1.O=C(O)C(=O)O`, the Ki in assay [1] came out at 14 nM. Also, it took a dose of 0.28 mg/kg to reach the 50% effect level in assay [2] (ED50).

As for `c1nc(COCC2CC3CCC2C3)c[nH]1` (stereo not given), the Ki in assay [1] is about 500 nM.

On to `C#CCOCCCc1c[nH]cn1.O=C(O)C(=O)O`, for which the response in assay [6] was half-maximal at 135 nM (EC50). Besides, the Ki in assay [3] is 200 nM; in assay [1] it was 190 nM. The Kb in assay [4] was over 31600 nM; in assay [5], over 316000 nM. Also, it took a dose of 0.57 mg/kg to reach the 50% effect level in assay [2] (ED50). The compound further yielded an Intrinsic activity in assay [7] of 0.73.

For `COCCOCCCc1c[nH]cn1`, the Ki in assay [1] was about 400 nM.

In assay [1], `c1ccc(CC(COCCCc2c[nH]cn2)c2ccccc2)cc1` (stereo not given) showed a Ki of 184 nM.

Regarding `O=C(COCCCc1c[nH]cn1)c1cccc([N+](=O)[O-])c1`, the Ki in assay [1] is over 500 nM.

In turn, `c1ccc(C(OCCCc2cnc[nH]2)(c2ccccc2)c2ccccc2)cc1` had a Ki in assay [1] of over 500 nM. The ED50 in assay [2] was over 10 mg/kg.
